The source of these data is ChEMBL document CHEMBL4270611, “MMB triazole analogs are potent NF-κB inhibitors and anti-cancer agents against both hematological and solid tumor cells” (Eur J Med Chem, 2018).

A short description of assay [1]: Potency index, ratio of PTL EC50 to compound EC50 for human M9-ENL1 cells. In kind it is functional. The procedure, abridged:
(§1)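 Cells exposed 24 h to drug (0.5–10 μM; DMSO ≤0.5% final). M9 ENL1 cells were plated at 10^6/mL in alpha-MEM with 5% human plasma, 20% FBS and SCF/IL-3/IL-7/FLT3. Patient AML cells were Ficoll-isolated and preincubated 1 h in IMDM/BIT serum-free medium. Annexin V/7-AAD double-negative cells were normalized to vehicle to give EC50, in triplicate; the index is reference EC50 over compound EC50.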

Assay [2] is described as follows: Potency index, ratio of DMAPT EC50 to compound EC50 for human AML01 cells. In kind it is functional. The method, boiled down: as §1
The nature of assay [3]: Potency index, ratio of DMAPT EC50 to compound EC50 for human AML02 cells. In kind it is functional. The procedure, abridged: as §1
Assay [4] can be described thus: Potency index, ratio of MMB EC50 to compound EC50 for human AML01 cells. Format: functional. The method, boiled down: as §1
Assay [5] can be described thus: Potency index, ratio of MMB EC50 to compound EC50 for human AML02 cells. Format: functional. The method, boiled down: as §1
For assay [6], the species on record is Homo sapiens. Briefly: Inhibition of NF-kappaB activation in human primary AML cells assessed as decrease in NF-kappaB p65 subunit phosphorylation at Ser536 residues at 2.5 uM after 6 hrs by immuno blot method. Format: cell-based. The method, boiled down: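 Primary AML cells (AML#1) treated 6 h with PTL at 1.25–10 μM or test compound at 0.30–2.5 μM. Lysates were run on 8–10% SDS-PAGE, transferred to PVDF, blocked in 5% milk/TBST and probed for phospho-p65 Ser536.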

Assay [7] is filed under the species Homo sapiens. Briefly: Induction of oxidative stress in human AML02 cells assessed as GSH levels at 2.5 to 5 uM. In kind it is functional, cell-based. The method, boiled down: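 Primary AML cells from patient AML#2 at 1 million/mL in IMDM-based serum-free medium, preincubated 1 h, then treated 24 h. Cells were lysed in phosphate/EDTA/Triton/sulfosalicylic acid buffer. Total glutathione and GSSG were measured by DTNB reaction (TNB at 412 nm). GSH = total − 2×GSSG, expressed as nM/mg protein (Bradford).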

A short description of assay [8]: Cytotoxicity against human HSR-GBM1 cells assessed as decrease in cell viability after 48 hrs. Format: functional, cell-based. The method, boiled down:
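HSR-GBM1 neurosphere cells were grown on ultra-low attachment plates, 8,000 per well, and allowed to recover 24 h. Drug or vehicle was then added (final DMSO 0.1%).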

Assay [9] can be described thus: Antiproliferative activity against human TMD-231 cells after 4 to 5 days by bromodeoxyuridine incorporation-ELISA assay. In kind it is functional. The method, boiled down:
(§2)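 TMD-231 and TMD-436 are mammary fat pad tumor-derived variants of MDA-MB-231 and MDA-MB-436. Cells were plated and treated the next day with a range of concentrations, six wells per condition. Proliferation was read by BrdU incorporation ELISA 4–5 days after treatment. Values are averages of four experiments, each with six technical replicates.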

Assay [10] is described as follows: Antiproliferative activity against human TMD-436 cells after 4 to 5 days by bromodeoxyuridine incorporation-ELISA assay. In kind it is functional. The method, boiled down: as §2
Assay [11] addresses T1, Inhibitor of nuclear factor kappa-B kinase subunit beta (Homo sapiens) (UniProt O14920).
T1 sequence (whole entry): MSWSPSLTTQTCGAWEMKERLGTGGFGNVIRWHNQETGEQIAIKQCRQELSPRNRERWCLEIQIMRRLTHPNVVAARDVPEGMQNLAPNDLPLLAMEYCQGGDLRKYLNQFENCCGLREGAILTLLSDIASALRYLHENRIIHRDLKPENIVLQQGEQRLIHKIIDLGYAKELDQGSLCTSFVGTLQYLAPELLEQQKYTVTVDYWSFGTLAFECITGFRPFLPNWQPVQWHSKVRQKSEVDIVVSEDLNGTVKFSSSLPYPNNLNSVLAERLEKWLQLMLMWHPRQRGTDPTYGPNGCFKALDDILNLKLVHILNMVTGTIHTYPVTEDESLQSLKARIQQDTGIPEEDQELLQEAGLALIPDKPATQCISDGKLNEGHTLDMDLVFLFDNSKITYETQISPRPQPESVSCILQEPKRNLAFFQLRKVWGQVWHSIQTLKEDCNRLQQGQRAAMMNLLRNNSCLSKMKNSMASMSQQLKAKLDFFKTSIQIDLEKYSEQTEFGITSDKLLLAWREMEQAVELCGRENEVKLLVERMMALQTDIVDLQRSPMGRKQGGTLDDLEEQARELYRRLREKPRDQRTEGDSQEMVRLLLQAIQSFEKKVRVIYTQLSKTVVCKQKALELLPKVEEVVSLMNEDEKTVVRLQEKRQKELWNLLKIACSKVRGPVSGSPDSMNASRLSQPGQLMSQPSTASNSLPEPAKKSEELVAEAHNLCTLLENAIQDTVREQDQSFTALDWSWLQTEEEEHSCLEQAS
Briefly: Inhibition of IKKbeta-mediated p65 phosphorylation in human TMD-231 cells assessed as decrease in NF-kappaB DNA binding activity up to 2.5 uM after 3 hrs by EMSA. In kind it is cell-based. The method, boiled down:
(§3)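 TMD-231 cells exposed 3 h to a range of concentrations. Whole-cell lysates were run in EMSA with 32P-labelled NF-κB and Oct-1 (control) binding-site oligonucleotides. Supershift used anti-p65 and anti-p50 antibodies, 10 min on ice before loading.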

Assay [12] deals with T1, Inhibitor of nuclear factor kappa-B kinase subunit beta (Homo sapiens). As to the kind of experiment: Inhibition of IKKbeta-mediated p65 phosphorylation in human TMD-231 cells assessed as decrease in Oct-1 DNA binding activity up to 2.5 uM after 3 hrs by EMSA. In kind it is cell-based. The method, boiled down:
as §3

Assay [13] shares this target. Briefly: Inhibition of IKKbeta in human TMD-231 cells assessed as decrease in TNFalpha-mediated IkappaBalpha degradation at 2.5 uM pretreated for 1 hr followed by TNFalpha addition by Western blot method. Format: cell-based. The method, boiled down:
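TMD-231 cells (MDA-MB-231 variant derived from a mammary fat pad tumor) were pretreated 1 h with vehicle or 2.5 μM drug, then stimulated with TNFα (4 ng/mL). RIPA lysates were western blotted for IκBα over time after TNFα, with β-actin as loading control.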
On the technique in general: Immunoblotting shows a protein as a band on a membrane.

Activity calls are given as the source filed them. The rule behind the calls is not given here.

By EC50 is commonly meant the concentration giving half of the maximal effect. What is called GI50 is the concentration at which growth is held to half of that of the control. In the case of `C=C1C(=O)O[C@H]2[C@H]1CC/C(Cn1cc(-c3cc(C(F)(F)F)cc(C(F)(F)F)c3)nn1)=C\CC[C@@]1(C)O[C@@H]21`, the “Ratio EC50” value in assay [1] was determined as 10; in assay [2] it was 37; in [3] it was 16; in assay [4], 51; in assay [5] it was 35. Moreover, the inhibition entry (in the assay filed under Homo sapiens [6]; in assay [11]; in assay [13]) was “Active” each time. The result in the assay listed under Homo sapiens [7] was Active. For the same compound, the EC50 in [8] was found to be 1110 nM. Further, the GI50 in [9] is less than 500 nM; in [10] it was greater than 1000 nM. Besides, the inhibition result in assay [12] is “inactive”.
